ChEMBL document CHEMBL3352504, “New series of monoamidoxime derivatives displaying versatile antiparasitic activity” (Eur J Med Chem, 2014)

Columns and labels:
[1] = test system: Leishmania donovani; experiment: Antileishmanial activity Leishmania donovani MHOM/IN/00/DEVI promastigotes incubated for 72 hrs by MTT assay; assay type: functional, organism-based
How it was run: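 Promastigotes of strain MHOM/IN/00/DEVI were exposed to compounds alongside amphotericin B and pentamidine reference drugs under identical conditions. IC50 was determined from three independent experiments, each run in duplicate, and reported as mean ± SD.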

[2] = Cytotoxicity against mouse J774A1 cells incubated for 72 hrs by MTT assay; assay type: cell-based, J774.A1
How it was run: (§1)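 Cytotoxicity was measured by MTT in mouse J774A.1 macrophages and human HepG2 hepatocyte-derived cells, with doxorubicin as the cytotoxic reference. The 50% cytotoxic concentration (CC50) came from three independent experiments in duplicate, reported as mean ± SD.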

[3] = Selectivity index, ratio of CC50 for mouse J774A1 cells to IC50 for Leishmania donovani MHOM/IN/00/DEVI promastigotes; assay type: functional, J774.A1
How it was run: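 SI was calculated as J774A.1 macrophage CC50 (MTT) divided by L. donovani promastigote IC50. Both inputs were means of three independent experiments run in duplicate.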

[4] = test system: Plasmodium falciparum; experiment: Antiplasmodial activity against chloroquine, pyrimethamine and proguanil-resistant Plasmodium falciparum K1 infected in human erythrocytes assessed as reduction in Parasitemia incubated for 72 hrs by SYBR Green I fluorescence-based method; assay type: functional, organism-based; details: K1, 72 h
How it was run: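 Multidrug-resistant P. falciparum K1 was tested in vitro with a SYBR Green I fluorescence-based read-out. IC50 was calculated from three independent experiments, each run in duplicate, and reported as mean ± SD.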

[5] = Cytotoxicity against human HepG2 cells incubated for 72 hrs by MTT assay; assay type: cell-based; how it was run: as §1
[6] = Selectivity index, ratio of CC50 for human HepG2 cells to IC50 for chloroquine, pyrimethamine and proguanil-resistant Plasmodium falciparum K1; assay type: functional
How it was run: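 SI = HepG2 CC50 / PfK1 IC50. CC50 was from an MTT assay on human HepG2 cells, and IC50 from the SYBR Green I fluorescence assay on P. falciparum K1. Each assay was three independent experiments in duplicate.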

SMILES | IC50 [1] [µM] | CC50 at 72 h [2] [µM] | Ratio CC50/IC50 [3] | IC50 [4] [µM] | CC50 at 72 h [5] [µM] | Ratio CC50/IC50 [6]
N/C(=N/O)c1ccc(C2=C(S(=O)(=O)c3ccc(F)cc3)CC(c3ccccc3)(c3ccccc3)O2)cc1 | 15.7 | 10.2 | 0.7 | 3.9 | 19.2 | 4.9
CC1(Cc2ccccc2)CC(S(=O)(=O)c2ccccc2F)=C(c2ccc(/C(N)=N\O)cc2)O1 (configuration not stated) | 9.16 | 29.1 | 3.2 | > 10 | 61.7 | <6.2
CC1(Cc2ccccc2)CC(S(=O)(=O)c2c(F)cccc2F)=C(c2ccc(/C(N)=N\O)cc2)O1 (configuration not stated) | 22.1 | 27 | 1.2 | 2.76 | 91.4 | 33.2
COc1ccc(C2(c3ccccc3)CC(S(=O)(=O)c3ccc(F)cc3)=C(c3ccc(/C(N)=N\O)cc3)O2)cc1 (configuration not stated) | > 50 | 11.3 | <0.2 | 4.17 | 29.4 | 7
CC1(c2ccc(-c3ccc(/C(N)=N\O)cc3)cc2)CC(S(=O)(=O)c2ccc(F)cc2)=C(c2ccc(/C(N)=N\O)cc2)O1 (configuration not stated) | > 50 | 3.94 | <0.08 | 4.93 | 15.3 | 3.1
COc1cccc2c1C(=O)c1c(O)c3c(c(O)c1C2=O)C[C@@](O)(C(=O)CO)C[C@@H]3O[C@H]1C[C@H](N)[C@H](O)[C@H](C)O1 [DOXORUBICIN] | – | 0.01 | – | – | 0.02 | –
CC1(Cc2ccccc2)CC(S(=O)(=O)c2cccc(C(F)(F)F)c2)=C(c2ccc(/C(N)=N\O)cc2)O1 (configuration not stated) | 11.9 | 14.5 | 1.2 | 6.54 | 33.4 | 5.1
CCC1(c2ccccc2OC)CC(S(=O)(=O)c2ccc(F)cc2)=C(c2ccc(/C(N)=N\O)cc2)O1 (configuration not stated) | 12.4 | 9.88 | 0.8 | 7.88 | 27 | 3.4
Cc1ccc(-c2ccc(C3(C)CC(S(=O)(=O)c4ccc(F)cc4)=C(c4ccc(/C(N)=N\O)cc4)O3)cc2)cc1 (configuration not stated) | 11.8 | 7.91 | 0.7 | > 10 | 13.7 | <1.4
COc1cc(-c2ccc(C3(C)CC(S(=O)(=O)c4ccc(F)cc4)=C(c4ccc(/C(N)=N\O)cc4)O3)cc2)cc(OC)c1OC (configuration not stated) | > 25 | 5.22 | <0.2 | 5.03 | > 50 | >9.9
CC1(c2ccc(-c3cccc(/C(N)=N\O)c3)cc2)CC(S(=O)(=O)c2ccc(F)cc2)=C(c2ccc(/C(N)=N\O)cc2)O1 (configuration not stated) | > 50 | 11 | <0.2 | 4.34 | 19 | 4.4
CC1(c2ccc(-c3ccccc3C#N)cc2)CC(S(=O)(=O)c2ccc(F)cc2)=C(c2ccc(/C(N)=N\O)cc2)O1 (configuration not stated) | 21 | 9.29 | 0.4 | > 10 | 58.3 | <5.8
CC1(c2ccc(-c3ccncc3)cc2)CC(S(=O)(=O)c2ccc(F)cc2)=C(c2ccc(/C(N)=N\O)cc2)O1 (configuration not stated) | 28 | 6.75 | 0.2 | 3.2 | 30.3 | 9.5
CC1(c2ccccc2)CC(S(=O)(=O)c2ccc(F)cc2)=C(c2ccc(/C(N)=N\O)cc2)O1 (configuration not stated) | > 50 | 29.7 | <0.6 | > 10 | 68.3 | <6.8
CC1(Cc2ccccc2)CC(S(=O)(=O)c2ccccc2C(F)(F)F)=C(c2ccc(/C(N)=N\O)cc2)O1 (configuration not stated) | 15.5 | 23.5 | 1.5 | > 10 | 57.5 | <5.7
N=C(N)c1ccc(OCCCCCOc2ccc(C(=N)N)cc2)cc1 [PENTAMIDINE] | – | – | 0.1 | – | – | –
CC1(c2ccc(Br)cc2)CC(S(=O)(=O)c2ccc(F)cc2)=C(c2ccc(/C(N)=N\O)cc2)O1 (configuration not stated) | 10.8 | 10.5 | 1 | > 10 | 19.2 | <1.9
CC1(c2ccc(-c3cccc([N+](=O)[O-])c3)cc2)CC(S(=O)(=O)c2ccc(F)cc2)=C(c2ccc(/C(N)=N\O)cc2)O1 (configuration not stated) | 14.1 | 11.1 | 0.8 | 5.82 | > 50 | >8.6
CC1(Cc2ccccc2)CC(S(=O)(=O)c2cccc(F)c2)=C(c2ccc(/C(N)=N\O)cc2)O1 (configuration not stated) | 13.1 | 28.3 | 2.2 | 7.16 | 59.6 | 8.3
CC1(c2ccc(Cl)cc2)CC(S(=O)(=O)c2ccc(F)cc2)=C(c2ccc(/C(N)=N\O)cc2)O1 (configuration not stated) | 48.4 | 31.5 | 0.7 | > 10 | 61.4 | <6.1
C[C@@H]1[C@H](O)[C@@H](C)/C=C/C=C/C=C/C=C/C=C/C=C/C=C/[C@H](O[C@@H]2O[C@H](C)[C@@H](O)[C@H](N)[C@@H]2O)C[C@@H]2O[C@](O)(C[C@@H](O)C[C@@H](O)[C@H](O)CC[C@@H](O)C[C@@H](O)CC(=O)O[C@H]1C)C[C@H](O)[C@H]2C(=O)O [AMPHOTERICIN B] | 0.15 | 6.91 | 47.1 | – | – | –
C[C@H]1c2cccc(O)c2C(=O)C2=C(O)[C@]3(O)C(=O)C(C(N)=O)=C(O)[C@@H](N(C)C)[C@@H]3[C@@H](O)[C@@H]21.O [DOXYCYCLINE] | – | – | – | – | – | 4
CC1(c2ccc(-c3ccco3)cc2)CC(S(=O)(=O)c2ccc(F)cc2)=C(c2ccc(/C(N)=N\O)cc2)O1 (configuration not stated) | > 25 | 4.56 | <0.2 | > 10 | 7.01 | <0.7
CC1(Cc2ccccc2)CC(S(=O)(=O)c2ccc(F)cc2F)=C(c2ccc(/C(N)=N\O)cc2)O1 (configuration not stated) | 32.5 | 41.5 | 1.3 | 8.21 | 90.6 | 11
